Laboratory results as given in ChEMBL document CHEMBL1147139, “Synthesis and pharmacological evaluation of a selected library of new potential anti-inflammatory agents bearing the gamma-hydroxybutenolide scaffold: a new class of inhibitors of prostanoid production through the selective modulation of microsomal prostaglandin E synthase-1 expression” (J Med Chem, 2007).
Calls of active or inactive are those of the source. No cut-off for these calls is given here. Residues, ends and D or L forms follow the SMILES beside them. *: point of attachment. Cbz = O=C(OCc1ccccc1)*

Experiments:
[1] = target: Acidic phospholipase A2 2 (Naja naja) (UniProt P15445); assay: Inhibition of Naja naja venom sPLA2 at 10 uM
Acidic phospholipase A2 2 (Naja naja), sequence (P15445 whole entry): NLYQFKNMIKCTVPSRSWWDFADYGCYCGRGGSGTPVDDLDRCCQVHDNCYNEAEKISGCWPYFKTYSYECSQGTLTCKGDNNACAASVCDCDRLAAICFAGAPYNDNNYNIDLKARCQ
Procedure, shortened: (§1)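 Radiometric sPLA2 assay on [3H]oleate-labeled, autoclaved E. coli CECT 101 membranes. Enzyme in 100 mM Tris-HCl/1 mM CaCl2, pH 7.5, preincubated 5 min at 37 °C with compound (10 µM) or vehicle. Then 15 min with labeled membranes, stopped with ice-cold BSA (0.07% w/v final). Supernatant radioactivity counted after centrifugation; % inhibition, mean ± SEM, n = 6.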

[2] = target: Phospholipase A2, major isoenzyme (Sus scrofa) (UniProt P00592); assay: Inhibition of pig sPLA2 at 10 uM
Phospholipase A2, major isoenzyme (Sus scrofa), sequence (P00592 23-146 limits assumed): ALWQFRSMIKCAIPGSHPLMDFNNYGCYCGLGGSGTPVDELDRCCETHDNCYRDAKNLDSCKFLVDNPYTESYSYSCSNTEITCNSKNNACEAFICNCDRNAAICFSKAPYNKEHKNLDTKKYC
Procedure, shortened: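 sPLA2 (human recombinant synovial group IIA; porcine pancreatic group IB) in 100 mM Tris-HCl/1 mM CaCl2, pH 7.5, preincubated 5 min at 37 °C with compound (10 µM) or vehicle. 15 min incubation with [3H]oleate-labelled autoclaved E. coli membranes as substrate. Stopped with ice-cold BSA (0.07% final), centrifuged, supernatant radioactivity counted. Mean ± SEM, n = 6.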

[3] = target: T1, Phospholipase A2 (Apis mellifera) (UniProt P00630); assay: Inhibition of bee venom sPLA2 at 10 uM; procedure, shortened: as §1
T1 sequence (whole entry): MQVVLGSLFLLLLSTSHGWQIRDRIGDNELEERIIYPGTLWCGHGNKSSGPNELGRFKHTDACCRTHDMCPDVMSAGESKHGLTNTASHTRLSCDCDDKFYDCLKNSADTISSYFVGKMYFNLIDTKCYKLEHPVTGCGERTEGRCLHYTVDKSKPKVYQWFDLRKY

RAW264.7 [4] = assay: Inhibition of NF-kappaB DNA binding in LPS-stimulated mouse RAW264.7 cells; assay type: cell-based
Procedure, shortened: (§2)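 EMSA: RAW 264.7 cells (1.5 × 10^6/well) preincubated 30 min with compound, then LPS (1 µg/mL) for 1 h. Nuclear extracts (6 µg) incubated on ice for 15 min with 32P-end-labelled consensus NF-κB oligonucleotide and poly(dI-dC), pH 8.0. Complexes resolved on native 6% PAGE and detected by autoradiography. Two independent experiments.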

RAW264.7 [5] = assay: Inhibition of PGE2 production in LPS-stimulated mouse RAW264.7 cells at 1 uM after 18 hrs; assay type: functional
Procedure, shortened: (§3)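 RAW 264.7 macrophages (1.5 × 10^6 cells/mL) co-incubated with E. coli 0111:B4 LPS (1 µg/mL) and compound or vehicle at 37 °C (induction phase). PGE2 in supernatants measured by radioimmunoassay; MTT reduction checked cytotoxicity. Mean ± SEM, n = 6; IC50 from at least four concentrations.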

RAW264.7 [6] = assay: Inhibition of PGE2 production in LPS-stimulated mouse RAW264.7 cells at 10 uM after 18 hrs; assay type: functional; procedure, shortened: as §3
RAW264.7 [7] = assay: Inhibition of PGE2 production in LPS-stimulated mouse RAW264.7 cells at 1 uM after 2 hrs; assay type: functional
Procedure, shortened: (§4)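 Post-induction phase: RAW264.7 cells that had already expressed COX-2 and mPGES-1 after LPS stimulation were given compound for 2 h in fresh medium supplemented with arachidonic acid. PGE2 in supernatants was quantified by radioimmunoassay. Mean ± SEM, n = 6.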

RAW264.7 [8] = assay: Inhibition of PGE2 production in LPS-stimulated mouse RAW264.7 cells at 10 uM after 2 hrs; assay type: functional; procedure, shortened: as §4
RAW264.7 [9] = assay: Inhibition of mPGES1 expression in LPS-stimulated mouse RAW264.7 cells after 2 hrs by Western blot analysis; assay type: functional, cell-based
THP-1 = assay: Inhibition of COX2 expression in LPS-stimulated human THP1 cells at 1 uM by Western blot analysis; assay type: functional, cell-based
Procedure, shortened: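 THP-1 human monocytic cells (1 × 10^6 cells/mL, RPMI with 10% FBS) incubated 18 h with LPS (1 µg/mL) plus compound. Lysates taken, total fraction (30 µg protein) run on SDS-15% PAGE, then blotted with polyclonal anti-COX-2 (1/200), peroxidase secondary and chemiluminescence detection.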

Mus musculus [10] = species: Mus musculus; assay: Decrease of mPGES1 expression in zymosan-stimulated Swiss mouse air pouch model after 24 hrs; assay type: functional, organism-based
Procedure, shortened: (§5)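 Female Swiss mice (25-30 g) air pouch; six days after initial air injection, 1 mL of 1% (w/v) zymosan in saline injected into pouch, compound given intrapouch at the same time. Exudate collected after 24 h; cell pellets analysed by Western blot for COX-2, mPGES-1 and β-actin. Densitometry expressed as percentage of zymosan control band intensity.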

RAW264.7 [11] = assay: Inhibition of PGE2 production in LPS-stimulated mouse RAW264.7 cells after 18 hrs; assay type: functional, cell-based; details: RAW264.7, 18 h; procedure, shortened: as §3
RAW264.7 [12] = assay: Inhibition of COX2 expression in LPS-stimulated mouse RAW264.7 cells after 2 hrs by Western blot analysis; assay type: functional, cell-based
RAW264.7 [13] = assay: Inhibition of NF-kappaB DNA binding in LPS-stimulated mouse RAW264.7 cells at 10 uM; assay type: cell-based; procedure, shortened: as §2
Mus musculus [14] = species: Mus musculus; assay: Inhibition of COX2 expression in zymosan-stimulated Swiss mouse air pouch model after 24 hrs; assay type: functional, organism-based; procedure, shortened: as §5
RAW264.7 [15] = assay: Inhibition of NF-kappaB DNA binding in LPS-stimulated mouse RAW264.7 cells at 1 uM; assay type: cell-based; procedure, shortened: as §2

Row | SMILES | inhibition [1] [%] | inhibition [2] [%] | inhibition [3] [%] | other results
1 | CCc1c(CC(N)=O)c2cc(OCCCP(=O)(O)O)ccc2n1Cc1ccccc1 | 2.7 | 6.8 | 0 | Activity (RAW264.7 [4]): inactive
2 | O=C1OC(O)C(c2cc3ccccc3s2)=C1Br (stereo not drawn) | 3.4 | 18.7 | 0 | Activity (RAW264.7 [5]): 10.7 ng/mL; Activity (RAW264.7 [6]): 6.7 ng/mL; Activity (RAW264.7 [7]): 0.23 ng/mL; Activity (RAW264.7 [8]): 0.22 ng/mL; Activity (RAW264.7 [9]): Dose-dependent effect; Activity (THP-1): inactive; Activity (Mus musculus [10]): Active; Activity (RAW264.7 [4]): Dose-dependent effect; IC50 (RAW264.7 [11]): 1.8 µM; Activity (RAW264.7 [12]): inactive
3 | O=C1OC(O)C(c2cccc3c2oc2ccccc23)=C1Br (stereo not drawn) | 0 | 38.6 | 20.4 | –
4 | CCCCc1ccc(C2=C(Br)C(=O)OC2O)cc1 (stereo not drawn) | 26 | 35.1 | 32.9 | –
5 | O=C1OC(O)C(c2ccc3ccccc3c2)=C1Br (stereo not drawn) | 9.2 | 27.7 | 14.7 | –
6 | O=C1OC(O)C(c2ccc(-c3ccccc3)cc2)=C1Br (stereo not drawn) | 7.5 | 26 | 14.4 | –
7 | CS(=O)(=O)Nc1ccc([N+](=O)[O-])cc1OC1CCCCC1 [NS-398] | – | – | – | Activity (RAW264.7 [8]): 0.07 ng/mL
8 | O=C1OC(O)C(c2cccc3c2Sc2ccccc2S3)=C1Br (stereo not drawn) | 1.5 | 0 | 0 | –
9 | CC(C)C[C@@H](C=O)NC(=O)[C@H](CC(C)C)NC(=O)[C@H](CC(C)C)NC(=O)OCc1ccccc1 (Cbz-Leu-Leu-Leu-aldehyde) | – | – | – | Activity (RAW264.7 [13]): Active
10 | O=C1OC(O)C(c2csc3ccccc23)=C1Br (stereo not drawn) | 15.4 | 33.5 | 9.8 | –
11 | C[C@@H]1C[C@H]2[C@@H]3CCC4=CC(=O)C=C[C@]4(C)[C@@]3(F)[C@@H](O)C[C@]2(C)[C@@]1(O)C(=O)CO [DEXAMETHASONE] | – | – | – | Activity (RAW264.7 [5]): 3.4 ng/mL; Activity (RAW264.7 [7]): 0.21 ng/mL; Activity (RAW264.7 [9]): Active; Activity (Mus musculus [10]): Active; Activity (Mus musculus [14]): Active; Activity (RAW264.7 [12]): Active
12 | O=C1OC(O)C(c2ccc3ccccc3c2)=C1c1ccc2ccccc2c1 (stereo not drawn) | 9.1 | 22.5 | 25.2 | –
13 | O=C1OC(O)C(c2cccc3ccccc23)=C1Br (stereo not drawn) | 8.6 | 13.7 | 0 | –
14 | CC(=O)O[C@@H]1O[C@@H](C2=CC(=O)OC2O)C[C@@H]2[C@@H]1CC[C@H]1[C@@]2(C)CC[C@H]2C(C)(C)CCC[C@]12C (stereo partly drawn) [PETROSASPONGIOLIDE M] | 5.4 | 11.4 | 60.8 | Activity (RAW264.7 [5]): 7.3 ng/mL; Activity (RAW264.7 [7]): 0.22 ng/mL; Activity (RAW264.7 [15]): Active
15 | O=C1OC(O)C(c2ccc(Oc3ccccc3)cc2)=C1Br (stereo not drawn) | 1 | 7.8 | 2.1 | –
